# Compound activity (PubChem)
# Most compounds without a hit are left out; they make up all but 3.7% or so of the library.
# KCNQ1 block – human KCNQ1 channel inhibition. actives 1.3% (n = 310,000). B-score at 10 µM. CHO-K1 KCNQ1, FluxOR thallium flux fluorescence; stronger effect = higher value. P51787;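 active means compounds whose thallium flux B-score, printed positive for inhibition, exceeds three library SD while starting fluorescence stays within three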;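 further: channel opened by potassium depolarization with thallium stimulus after 20 min compound exposure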
# Target sequence (P51787 whole entry, looked up): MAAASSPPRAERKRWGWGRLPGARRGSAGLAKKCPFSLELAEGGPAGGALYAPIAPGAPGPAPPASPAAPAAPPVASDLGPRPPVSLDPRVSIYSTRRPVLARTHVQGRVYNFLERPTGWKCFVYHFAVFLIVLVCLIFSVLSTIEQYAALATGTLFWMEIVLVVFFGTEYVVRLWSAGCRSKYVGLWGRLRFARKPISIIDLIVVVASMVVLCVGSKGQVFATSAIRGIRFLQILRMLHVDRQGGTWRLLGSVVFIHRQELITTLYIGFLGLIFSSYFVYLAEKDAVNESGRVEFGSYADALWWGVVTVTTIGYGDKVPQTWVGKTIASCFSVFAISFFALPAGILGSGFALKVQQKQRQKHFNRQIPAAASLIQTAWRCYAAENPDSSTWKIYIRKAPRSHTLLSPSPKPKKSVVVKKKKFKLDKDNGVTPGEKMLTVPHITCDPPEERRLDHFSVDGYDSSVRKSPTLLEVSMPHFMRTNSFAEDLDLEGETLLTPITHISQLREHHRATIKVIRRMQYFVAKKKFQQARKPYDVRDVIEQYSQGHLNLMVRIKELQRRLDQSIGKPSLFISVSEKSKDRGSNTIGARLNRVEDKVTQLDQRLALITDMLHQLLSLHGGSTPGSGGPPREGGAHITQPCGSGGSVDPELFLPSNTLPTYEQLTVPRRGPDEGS
# KCNK9 block – human KCNK9 channel inhibition; Q9NPC2; HEK293 KCNK9, FluxOR thallium flux fluorescence; stronger effect = lower value; B-score at 10 µM; actives 1.2% (n = 310,000); AID 488922;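 active means ratio B-score over 3 SD below the library mean, with starting fluorescence within 5 SD of its mean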;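 further: negative B-score means less thallium flux so channel inhibition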
# KCNK3 block – human KCNK3 channel inhibition, primary screen; O14649; B-score at 10 µM; AID 602410; actives 0.84% (n = 340,000); CHO-KCNK3 thallium flux, FluxOR fluorescence; stronger effect = lower value;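 active means B-score under library mean minus 4 SD, starting fluorescence ratio at most library mean plus 5 SD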;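 further: more negative B-score means stronger inhibition of thallium flux through KCNK3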
# Kir21 block – Kir2.1 (mouse) channel inhibition. P35561. HEK293-Kir2.1, FluxOR thallium flux fluorescence; stronger effect = lower value. B-score at 10 µM. actives 0.85% (n = 310,000). AID 1672;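 active means fluorescence ratio B-score at or below minus 3 SD of library scores, with starting-brightness B-score within 2 SD, cut at about -4.2 in these data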;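 further: channel flux triggered by added potassium and thallium sulfate stimulus; B-score of peak minus minimum fluorescence over baseline after thallium stimulus; more negative B-score means stronger Kir2.1 block with less thallium influx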
# hERG protect – shields human hERG channel from block by proarrhythmic agents | Q12809 | activation (rescue from dofetilide block), less the hit threshold, % at 10 µM | actives 0.51% (n = 310,000) | AID 1511 | CHO-hERG, FluxOR thallium flux, dofetilide IC70 present;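 active means activation above the mean of controls blocked by dofetilide plus 5 SD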;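 further: thallium influx through hERG after potassium depolarization seen as dye fluorescence rise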
# KCNQ1 act – potentiators or activators of human KCNQ1 potassium channel; B-score at 10 µM; CHO-K1 KCNQ1, thallium flux FluxOR fluorescence; stronger effect = higher value; actives 0.35% (n = 310,000); AID 2648;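 active means fluorescence ratio B-score, a plate-corrected score, at least three library SD, with initial intensity B-score within 5 SD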
#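 Assay system: stable KCNQ1 CHO-K1 line; medium: assay buffer, equal DMSO in all wells; timing: 90 min dye loading and 20 min compound exposure, both at room temperature; technique: kinetic FluxOR thallium fluorescence, 10-s 1-Hz baseline, 110-s post-stimulus read; read-out basis: B score of baseline-normalized fluorescence ratio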
# KCNK9 inh conf – confirmation of human KCNK9 potassium channel inhibitors | shares compounds with KCNK9 block | HEK293 KCNK9 cells, FluxOR thallium flux fluorescence | inhibition, % at 10 µM | actives 43% (n = 4,900) | AID 492992;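 active means thallium signal inhibited by more than 5 SD of the compound-free buffer control wells, on both duplicate plates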;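 further: 0% = assay buffer control wells without compound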
# Kir2-1 spec – tests whether KCNK9 modulators also affect mouse Kir2.1; shares compounds with KCNK9 block; actives 4% (n = 4,900); inhibition, % at 10 µM; Kir2.1 cells, FluxOR thallium flux fluorescence;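 active means thallium signal drop more than 5 SD beyond the mean of the no-compound control wells, seen in both duplicate plates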;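 further: signal is fluorescence rise after thallium addition divided by baseline fluorescence; plate controls were assay buffer only for no effect and full block by chlorpromazine control for full effect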
# KCNK9 uninduced – non-induced cell nonspecific activity of KCNK9 modulators; shares compounds with KCNK9 block; non-induced KCNK9-HEK293, FluxOR thallium flux; inhibition, % at 10 µM; actives 40% (n = 4,900); AID 492997;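 active means thallium signal drop beyond 5 SD of the untreated control mean, on both duplicate plates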;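 further: plate controls were buffer only IC0 wells for no effect and SID17386958 at its maximal inhibitory level for full effect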
# Active calls of the source: *; i = inactive; / = no result given.
SMILES,KCNQ1 block,KCNK9 block,KCNK3 block,Kir21 block,hERG protect,KCNQ1 act,KCNK9 inh conf,Kir2-1 spec,KCNK9 uninduced
COc1cc(-c2csc(NC3CCCCC3)n2)cc(OC)c1OC,i,i,i,-0.02,-11.8,i,i,i,i
CN(CC(=O)Nc1cccc(S(=O)(=O)N2CCCC2)c1)CC(=O)Nc1ccc(F)c(F)c1F,/,/,i,/,/,/,/,/,/
COc1cccc(COC(=O)C2CCN(S(=O)(=O)c3ccc(C)cc3)CC2)c1OC,i,i,i,1.6,-9.2,i,/,/,/
CC1(C)NC(C(=O)O)Cc2c1[nH]c1ccccc21 (configuration not stated),i,i,i,-1.12,-6.2,i,/,/,/
O=C(Nc1cccc(-c2cccc(F)c2)c1)C1CCN(CC2CCOC2)CC1 (configuration not stated),i,i,i,-1.29,-19.7,i,/,/,/
CC(C)Oc1cccc(C(=O)C2CCCN(C(=O)c3ccsc3)C2)c1 (configuration not stated),i,i,i,-0.9,-10.7,i,i,i,i
Clc1ccccc1-c1ccc(CN2CCN(c3ccccc3)CC2)o1,i,i,i,-1.41,-4.7,i,i,i,i
O=C1C(C2=NC(c3ccccn3)C3C(=O)N(c4ccccc4)C(=O)C23)=C(O)c2ccccc21 (configuration not stated),i,i,i,-0.05,-12.5,i,/,/,/
CC(=O)Nc1cc2c(cc1Br)OCCO2,i,i,i,-0.33,-4.5,i,/,/,/
CCC1=NN2C(=N)/C(=C/c3ccc(OS(=O)(=O)c4ccccc4)cc3)C(=O)N=C2S1,i,i,i,-0.99,-4.6,i,i,i,i
Nc1ncnc2c1ncn2[C@@H]1O[C@H](CNS(=O)(=O)c2ccc3c(c2)CCN(C(=O)C(F)(F)F)C3)[C@@H](O)[C@H]1O,/,/,i,/,/,/,/,/,/
Cc1cc(Cl)ccc1C(=O)C1CCCN(C(=O)c2cnn(C(C)C)c2)C1 (configuration not stated),i,i,i,-1.77,-5.2,i,i,i,i
CCCCN1Cc2c(nc3cc(-c4ccco4)[nH]n3c2=O)C1=O,i,i,i,0.81,-5.1,i,/,/,/
COc1ccccc1Cc1noc(COc2cccc(C)c2C)n1,i,i,i,0.35,-14.2,i,i,i,i
CCN(CC)CCCN(C(=O)c1ccco1)c1nc(-c2ccc(C)cc2)cs1,i,i,i,-0.07,-19.8,i,/,/,/
CCN(CC)C(=O)N1CCN(c2c([N+](=O)[O-])c(=O)oc3ccccc23)CC1,/,/,i,/,/,/,/,/,/
CCOC(=O)c1nn(-c2ccccc2F)c(-c2ccccc2)c1C(=O)c1ccccc1,i,-11.4*,i,-1.05,-6.8,i,55.5%*,i,i
CSCCC(NC(=O)c1ccccc1)C(=O)N1CCN(C(C)=O)CC1 (configuration not stated),/,/,i,/,/,/,/,/,/
NS(=O)(=O)c1cccc(NC(=O)CN2CCc3ccccc32)c1,i,i,i,-0.72,-11.2,i,/,/,/
Cn1nc(-c2ccccc2)c(-c2nc(-c3ccccc3Cl)no2)c1Cl,i,-10.4*,i,-1.16,3.6,i,41.0%*,i,32.0%*
COc1cc(/C=N/N2C(=O)CSC2=S)ccc1O,i,i,i,-0.19,-12.3,i,/,/,/
O=C(Nc1cc(S(=O)(=O)N2CCCCC2)ccc1Cl)c1ccc(F)cc1,/,/,i,/,/,/,/,/,/
O=C(N/N=C/c1cn(-c2cccs2)nc1-c1ccccc1)c1ccccc1Cl,i,-10*,i,-0.2,-2.5,i,51.0%*,i,i
COc1ccc(NC(=O)C(C/C=C(/C)Cl)C(C)=O)cc1 (configuration not stated),i,i,i,-0.07,-14.5,i,/,/,/
COc1ccc(Br)cc1C(=O)Nc1cccc(NC(=O)c2ccco2)c1,i,-17.6*,i,0.01,-21.0,i,59.0%*,i,i
SMILES,KCNQ1 block,KCNK9 block,KCNK3 block,Kir21 block,hERG protect,KCNQ1 act,KCNK9 inh conf,Kir2-1 spec,KCNK9 uninduced
COc1cccc(-c2cc(C(F)(F)F)n3nc(C(=O)N4CCCCC4c4cccnc4)cc3n2)c1 (configuration not stated),i,-8.1*,i,-0.74,-11.3,i,42.0%*,i,i
COc1ccc(NC(=O)CN2C(=O)NC(c3ccccc3)(c3ccccc3)C2=O)cc1OC,i,-16.2*,i,-0.78,-2.0,i,i,i,i
CCOC(=O)C1CCN(C(=O)c2cc3cc(C)ccc3[nH]2)CC1,i,i,i,0.02,-1.9,i,/,/,/
C=CCNC(=O)c1c(CS(=O)(=O)c2ccccc2)noc1C(=O)NCc1ccccc1,/,/,i,/,/,/,/,/,/
COC(=O)c1ccc(COc2ccccc2/C=C(\C#N)C(=O)Nc2ccccc2C)cc1,i,i,i,-0.35,-4.5,i,/,/,/
COc1ccc(S(=O)(=O)NCCSCc2cccc(C)c2)cc1Br,i,i,i,-0.85,-1.1,i,/,/,/
CCCN(CC(=O)Nc1cccc(Br)c1)CC(=O)Nc1ccc(F)c(F)c1F,i,-15.4*,i,1.65,-3.5,i,72.5%*,i,50.0%*
Cc1ccccc1NC(=O)c1oc(=O)c2ccccc2c1-c1ccccc1,i,i,i,-1.09,-5.8,i,/,/,/
Cc1cccc(C(=O)N2CCCC(Nc3ccc(C)c(C)c3)C2)n1 (configuration not stated),i,i,i,1.51,-5.8,i,i,i,i
C#CCOCCOCCOCCNc1nc(N2CCN(C(=O)[C@H](CCCCN)n3cc([C@@H](N)CO)nn3)CC2)nc(N2CCN(C(=O)[C@H](CCCCN)n3cc([C@@H](N)CC(C)C)nn3)CC2)n1,/,/,i,/,/,/,/,/,/
CCC(=O)Nc1c(C#N)c2nc3ccccc3nc2n1-c1ccc(C)cc1,/,/,i,/,/,/,/,/,/
CO/N=C/NC(=O)Cc1cn(-c2ncc(C(F)(F)F)cc2Cl)c2ccccc12,i,i,i,-0.75,-9.0,i,/,/,/
O=C(Cn1c2c(c(-c3ccccc3)cc1=O)CCCC2)N1CCCCCC1,i,i,i,0.36,-18.4,i,i,i,32.0%*
